Assay results reported in ChEMBL document CHEMBL1152172, “Synthesis and biological activities of novel nonpeptide angiotensin II receptor antagonists based on benzimidazole derivatives bearing a heterocyclic ring” (Bioorg Med Chem, 2008).
Activity calls are given as the source filed them. No cut-off for these calls is given here.

Assays:
Canis familiaris [1] = assay: Antihypertensive activity against angiotensin II-induced pressor response in conscious normotensive Beagle dog assessed as rate of change of mean systolic blood pressure at 2.13 mg/kg, po after 1 hr; type: functional, Canis lupus familiaris, Artery
Outline: (§1)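 Conscious normotensive Beagle dogs, 6–7 per group. Baseline BP and heart rate recorded once stable, then test compound given orally at 2.13 mg/kg. BP and heart rate read 1 h after dosing, then AngII 0.45 µg/kg iv, with waveforms recorded 1 min after injection. Values given as rate of change relative to pre-model baseline (100%), with SEM.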

Canis familiaris [2] = assay: Antihypertensive activity against angiotensin II-induced pressor response in conscious normotensive Beagle dog assessed as rate of change of mean arterial blood pressure at 2.13 mg/kg, po after 1 hr; type: functional, Canis lupus familiaris, Artery; outline: as §1
Canis familiaris [3] = assay: Antihypertensive activity against angiotensin II-induced pressor response in conscious normotensive Beagle dog assessed as rate of change of mean diastolic blood pressure at 2.13 mg/kg, po after 1 hr; type: functional, Canis lupus familiaris, Artery; outline: as §1
Canis familiaris [4] = assay: Antihypertensive activity against angiotensin II-induced pressor response in conscious normotensive Beagle dog assessed as decrease in basal heart rate at 2.13 mg/kg, po after 1 hr; type: functional, organism-based; design: dose 2.13 mg/kg; conditions: Canis lupus familiaris; outline: as §1

| SMILES | Activity (Canis familiaris [1]) [%] | Activity (Canis familiaris [2]) [%] | Activity (Canis familiaris [3]) [%] | Activity (Canis familiaris [4]) |
| --- | --- | --- | --- | --- |
| CCCc1nc2c(C)cc(-c3nc4ccccc4n3C)cc2n1Cc1ccc(-c2ccccc2C(=O)O)cc1 | 95.78 | 96.13 | 96.15 |  |
| CCCc1nc2c(C)cc(-c3nc4ccccc4n3C)cc2n1Cc1ccc(-c2ccccc2C2=NCCN2)cc1 | 96.75 | 97.43 | 95.28 | Active |
| CCCc1nc2c(C)cc(-c3nc4ccccc4n3C)cc2n1Cc1ccc(-c2ccccc2-c2ncn[nH]2)cc1 | 103.8 | 103.37 | 103.14 | inactive |
| CCCc1nc2c(C)cc(-c3nc4ccccc4n3C)cc2n1Cc1ccc(-c2ccccc2-c2ncc[nH]2)cc1 | 98.67 | 98.11 | 97.96 | Active |
| CCCc1nc2c(C)cc(-c3nc4ccccc4n3C)cc2n1Cc1ccc(-c2ccccc2-c2ncc(Cl)[nH]2)cc1 | 95.75 | 95.43 | 95.28 | Active |
